The results in this text go back to ChEMBL document CHEMBL1137788, “Potential neuroprotective drugs in cerebral ischemia: new saturated and polyunsaturated lipids coupled to hydrophilic moieties: synthesis and biological activity” (J Med Chem, 2009).

Series [1] deals with HT-22. Nature of the series: Neuroprotective effect against glutamate-induced neuronal cell death in mouse HT22 cells assessed as cell survival at 1 to 10 uM treated simultaneously with glutamate after 24 hrs by MTT assay. In kind it is functional. The procedure, abridged:
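Mouse HT22 hippocampal cells grown in DMEM/10% FCS, seeded 5 × 10³ cells/well. Next day medium changed to DMEM with 7.5% dialyzed FCS and cells given analogue doses together with 5 mM glutamate for 24 h. Medium then replaced with 2.5 μg/mL MTT for 4 h at 37 °C and solubilized in 50% DMF/20% SDS (pH 4.7). A570 read next day. Maximal % survival at best dose reported.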

Series [2] is described as follows: Cytotoxicity against mouse HT22 cells at 10 uM after 24 hrs by MTT assay. In kind it is cell-based. The following applies: ht-22, 24 h. The method, boiled down:
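HT22 cells grown in DMEM with 10% FCS were seeded at 5 × 10³ cells per well. The medium was switched to DMEM with 7.5% dialyzed FCS and cells were exposed to 10 μM compound alone. Viability was read after 24 h by MTT (2.5 μg/mL, 4 h at 37 °C, solubilized in DMF/SDS pH 4.7) at 570 nm.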
For orientation: Tetrazolium dyes change colour on reduction, which living cells bring about.

Series [3] deals with HT-22. In words: Neuroprotective effect against iodoacetic acid-induced ischemia in mouse HT22 cells assessed as cell survival at 1 to 10 uM treated simultaneously with iodoacetic acid for 2 hrs followed by incubation in fresh medium containing drug alone for 20 hrs measured after 4 hrs by MTT assay. In kind it is functional. The procedure, abridged: (§1)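 HT22 cells were seeded at 5 × 10³ per well and moved next day to DMEM with 7.5% dialyzed FCS. They were exposed to 20 μM iodoacetic acid plus graded compound doses for 2 h, then given fresh IAA-free medium containing compound for 20 h. MTT was added for 4 h at 37 °C and absorbance read at 570 nm.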

Series [4] deals with HT-22. Nature of the series: Activation of ERK phosphorylation in mouse HT22 cells at 10 uM treated simultaneously with iodoacetic acid for 2 hrs followed by 2 hrs of recovery in presence of drug alone by immunoblot analysis. The format is cell-based. The method, boiled down:
(§2)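 HT22 cells, plated at the same density as for the death assays, were given 10 μM compound with or without 20 μM IAA for 2 h, then allowed 2 h of recovery with compound present. Cells were washed in PBS and lysed in SDS sample buffer with Na3VO4 and PMSF. Lysates were run on 10% gels and immunoblotted for phospho and total ERK, JNK, p38, c-Jun and MAPKAPK2.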

The subject of series [5] is HT-22. Nature of the series: Neuroprotective effect against iodoacetic acid-induced ischemia in mouse HT22 cells treated simultaneously with iodoacetic acid for 2 hrs followed by incubation in fresh medium containing drug alone for 20 hrs measured after 4 hrs by MTT assay. In kind it is functional, cell-based. The method, boiled down:
as §1

Series [6] relates to Brain. Nature of the series: Neuroprotective effect against glutamate-induced injury in rat brain slices at 10 uM treated 1 hr prior to and during glutamate challenge by 2, 3, 5-triphenyl tetrazolium chloride staining method. The format is functional, tissue-based. The method, boiled down: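 Rat cortical slices were cultured with compound for 1 h before and during injury with 1 mM glutamate. Slice viability was assessed by TTC staining, n=6, mean ± SD.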

The target in series [7] is T1, MAP kinase p38 (Mus musculus) (UniProt P47811+O08911+Q9WUI1+Q9Z1B7). Nature of the series: Inhibition of p38 MAPK activation in mouse HT22 cells at 10 uM treated simultaneously with iodoacetic acid for 2 hrs followed by 2 hrs of recovery in presence of drug alone by immunoblot analysis. In kind it is cell-based. The following applies: HT-22. The procedure, abridged:
as §2
(In western blotting, separated proteins are transferred to a membrane and probed.)

Series [8] deals with HT-22. In words: Inhibition of JNK activation in mouse HT22 cells assessed as c-jun phosphorylation at 10 uM treated simultaneously with iodoacetic acid for 2 hrs followed by 2 hrs of recovery in presence of drug alone by immunoblot analysis. The format is cell-based. The procedure, abridged: as §2
For series [9], the target named is T1, MAP kinase p38 (Mus musculus). Nature of the series: Inhibition of p38 MAPK activation in mouse HT22 cells assessed as MAPKAPK2 phosphorylation at 10 uM treated simultaneously with iodoacetic acid for 2 hrs followed by 2 hrs of recovery in presence of drug alone by immunoblot analysis. The format is cell-based. The following applies: HT-22. The procedure, abridged: as §2

For series [10], the system named is HT-22. In words: Inhibition of JNK activation in mouse HT22 cells at 10 uM treated simultaneously with iodoacetic acid for 2 hrs followed by 2 hrs of recovery in presence of drug alone by immunoblot analysis. The format is cell-based. The method, boiled down:
as §2

Active and inactive are the calls of the source. The calls are words filed in the database; no cut-off is given here.

As to `CC(C)C1=CC2=CCC3[C@](C)(CCC[C@]3(C)C(=O)NC(CO)C(=O)O)[C@@H]2CC1` (stereo partly drawn), the “%max” value in [1] was found to be 10%; in series [3], 27%. The same compound came in with an Activity in series [2] of 26%. The outcome in [4] was inactive.

Regarding `CC1=CC(=O)CC(C)(C)C1(O)/C=C/C(C)=C/C(=O)NC(CO)C(=O)O` (stereo not drawn), the “%max” value in series [1] is on record as 14%; in [3], 70%. In addition, the Activity in series [2] was determined as 40%. In series [5], this compound returned an EC50 of 2.7 µM. Also, the result in series [4] was inactive.

For `O=c1c(O)c(-c2ccc(O)c(O)c2)oc2cc(O)ccc12` [FISETIN], the Activity in [2] amounted to 15%. This compound also displayed an EC50 in [5] of 2.8 µM. In series [3], the “%max” value is 95%. In addition, in series [4], the result was inactive.

Turning to `CCCCCCCCCCCCCCCCCC(=O)NC(CO)C(=O)O` (stereo not drawn), the figures for the “%max” value in series [1] and in series [3] were 16% and 65%, respectively. Moreover, the outcome in series [6] was Active. The compound further came in with an Activity in series [2] of 28%. Moreover, the concentration giving a half-maximal response (EC50) in [5] worked out at 3.2 µM. Moreover, the outcome in series [4] was inactive.

Consider `CCOC(=O)C(CO)NC(=O)/C=C(C)/C=C/C1(O)C(C)=CC(=O)CC1(C)C` (stereo not drawn), for which the “%max” value in series [1] came out at 21%; in [3] it was 39%. The compound further displayed an Activity in [2] of 1%. The EC50 in series [5] was found to be 13.6 µM. Further, the outcome in [4] was inactive.

`CCCCC/C=C\C/C=C\CCCCCCCC(=O)NCCCCCC(=O)OCC(O)C1OC(=O)C(O)=C1O` (stereo not drawn): the entries for the “%max” value in [1] and in series [3] were 32% and 55%, respectively. Moreover, the Activity in series [2] was determined as 19%. This compound also showed an EC50 in [5] of 6.4 µM. The outcome in [4] was inactive.

As to `CCCCCCCCCCCCCCCCCC(=O)NCCCCCC(=O)OCC(O)C1OC(=O)C(OCc2ccccc2)=C1OCc1ccccc1` (stereo not drawn), the “%max” value in series [1] was 19%; in [3], 68%. The compound also showed an Activity in series [2] of 48%. Besides, the EC50 in series [5] came out at 2.5 µM. The result in series [4] was inactive.

Regarding `CCCCC/C=C/C/C=C/CCCCCCCC(=O)NCCCCCC(=O)OCC(O)C1OC(=O)C(OCc2ccccc2)=C1OCc1ccccc1` (stereo not drawn), the “%max” value in series [1] is 13%; in series [3] it was 59%. For the same compound, the Activity in [2] is 7%. The same compound displayed an EC50 in series [5] of 8.2 µM. Also, the outcome in series [4] was inactive.

`CCCCCCCCCCCCCCCCCC(=O)NC(CO)P(=O)(OC)OC` (stereo not drawn): the results for the “%max” value in series [1] and in series [3] were 17% and 64%, respectively. The compound also came in with an Activity in series [2] of 11%. This compound yielded an EC50 in [5] of 4.1 µM. For the same compound, in series [4], the result was inactive.

As for `CCCCCCCCCCCCCCCCCC(=O)NCCCCCC(=O)OCC(O)C1OC(=O)C(O)=C1O` (stereo not drawn), the “%max” value is reported as 65% in series [1] and 92% in series [3]. In series [2], this compound displayed an Activity of 40%. This compound also registered an EC50 in series [5] of 1.8 µM. In [4], the outcome was inactive.

With `CCCCC/C=C/C/C=C/CCCCCCCC(=O)NC(C(=O)OCC)c1nnn[nH]1` (stereo not drawn), the entries for the “%max” value in [1] and in [3] were 8% and 41%, respectively. In [2], this compound registered an Activity of 4%. In series [5], this compound returned an EC50 of 11.3 µM. The outcome in [4] was inactive.

On to `CCOC(=O)C(CO)NC(=O)C=C(C)/C=C/C=C(C)/C=C/C1=C(C)CCCC1(C)C` (stereo not drawn), for which the “%max” value in series [1] was determined as 14%; in [3] it was 45%. The same compound came in with an Activity in [2] of 15%. The same compound registered an EC50 in [5] of 11.6 µM. For the same compound, the result in series [4] was inactive.

As for `CCOC(=O)C(CO)NC(=O)[C@@]1(C)CCC[C@@]2(C)C1CC=C1C=C(C(C)C)CC[C@H]12` (stereo partly drawn), the “%max” value is given as 55% in series [1] and 85% in series [3]. In addition, the Activity in series [2] is listed as 25%. In series [5], this compound registered an EC50 of 1.05 µM. The result in series [7], in series [8], in series [9] and in series [10] was Active. Besides, in series [4], the outcome was inactive.

As for `CCCCCCCCCCCCCCCCCC(=O)NC(CO)P(=O)(O)O` (stereo not drawn), the “%max” value is given as 20% in [1] and 74% in series [3]. In addition, the Activity in [2] was found to be 50%. For the same compound, a half-maximal response in series [5] (EC50) required 2.1 µM. For the same compound, the outcome in series [4] was inactive.

As for `CCCCCCCCCCCCCCCCCC(=O)NC(CO)C(=O)OCC` (stereo not drawn), the “%max” value in series [1] worked out at 16%; in series [3] it was 56%. In series [2], the Activity stood at 53%. The same compound returned an EC50 in [5] of 9.8 µM. Further, the outcome in series [4] was inactive.

Turning to `CC1=C(/C=C/C(C)=C/C=C/C(C)=C/C(=O)NC(CO)C(=O)O)C(C)(C)CCC1` (stereo not drawn), the “%max” value in [1] is listed as 16%; in series [3], 63%. In addition, the Activity in [2] is given as 20%. In series [5], this compound yielded an EC50 of 4.1 µM. In addition, the result in series [4] was inactive.

Usually EC50 stands for the concentration that produces a half-maximal response. Read a high EC50 as a need for much substance.
